One assay deals with B5 and SH-SY5Y cells. Nature of the assay: Competition of 125I-LIP2 binding. Also noted: species or system human. The note with it: 2 μM competitor, preincubated 1 h at 4°C, 10 nM 125I-LIP2.
Assay [1] concerns the target specific receptors (binding sites) for LIP2 on B5 human prostatic adenocarcinoma cells (human (endogenous in B5)). The assay is described as follows: radioligand binding.
Assay [2] has as its system PC12 cells. The assay is described as follows: F-actin redistribution in PC12 cells. The assay is classed as cell-based, rat. Put shortly: (§1)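 B5 cells and PC12 cells were seeded in RPMI-1640 with 1% horse serum, with PC12 cells on poly-D-lysine. After 18 h, cells were exposed for 2 min at 37°C to test peptide (10−7, 10−8 or 10−9 M) or 100 ng/ml NGF. For PC12, a control peptide was used at 10−6 and 10−7 M. Cells were PBS-washed, fixed in 3% paraformaldehyde for 20 min and permeabilised in 0.1% Triton X-100 for 2 min. F-actin was stained with phallacidin–BODIPY or phalloidin–rhodamine and examined by fluorescence microscopy.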

The subject of the next assay is B5 cells. Nature of the assay: F-actin redistribution in B5 cells. It counts as cell-based, human. The note with it: 2 min at 37°C; LIP1, LIP2 or 100 ng/ml NGF. Put shortly:
as §1

Assay [3] has as its system PC12 cells. The assay is described as follows: Neurite outgrowth in PC12 cultures. The note with it: NGF-treated; data not shown. It counts as cell-based, rat.
Another assay deals with chick embryo DRG ganglia. The assay is described as follows: Neurite outgrowth in dorsal root ganglia. It counts as cell-based. The note with it: 10 ng of mouse NGF; data not shown. Put shortly:
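Dorsal root ganglia were dissected from 9-day-old chick embryos. They were cultured with test peptides at 10−7, 10−8 and 10−9 M, or with 10 ng mouse NGF. Neurite outgrowth was scored.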

Assay [4] deals with Trk protein. The assay is described as follows: Trk tyrosine phosphorylation in PC12 cells overexpressing TrkA. The assay is classed as cell-based. The note with it: 200 ng/ml NGF, 5 min. In a few lines:
(§2)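 Confluent B5 cells or TrkA-overexpressing PC12 cells (10–15-fold TrkA) were stimulated for 5 min with test peptide at 10−9 or 10−7 M, or with NGF at 200 ng/ml. Lysates were immunoprecipitated with a pan-Trk antibody against the TrkA C-terminus and run on 7.5% SDS-PAGE. Blots were probed overnight at 4°C with HRP-anti-phosphotyrosine (1:2,500) and detected by ECL. They were then stripped and reprobed with pan-Trk antibody as a loading control.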

The subject of assay [5] is Trk protein. Nature of the assay: Trk tyrosine phosphorylation in B5 cells. It counts as cell-based, human. The note with it: 200 ng/ml NGF, 5 min. Put shortly: as §2
The subject of assay [6] is Trk protein. The note with it: ref Kaplan et al., 1991; cited from earlier work.

Data on 19 molecules can be found in paper PMC2134812 (The Journal of Cell Biology, 1997).

“Also recorded” adds a separate entry of the source. Where only a bound is given, the exact number is not on record here.

For the molecule α-melanocyte stimulating hormone, in the assay with B5 and SH-SY5Y cells, the “Inhibition of 125I-LIP2 binding (in words)” value (from here on “Inhibition”) is listed as “No significant inhibitory effect”.

Take leupeptin: the “Inhibition” value with B5 and SH-SY5Y cells is “No significant inhibitory effect”.

As to cytochrome c, the “Inhibition” value in the assay on B5 and SH-SY5Y cells is reported as “No significant inhibitory effect”.

On to vasopressin, for which the “Inhibition” value in the assay with B5 and SH-SY5Y cells is reported as “No significant inhibitory effect”.

For aprotinin, in the assay on B5 and SH-SY5Y cells, the “Inhibition” value is recorded as “No significant inhibitory effect”.

On to α2-macroglobulin, for which the “Inhibition” value with B5 and SH-SY5Y cells is on record as “No significant inhibitory effect”.

In the case of neurotensin, the “Inhibition” value in the assay on B5 and SH-SY5Y cells was “No significant inhibitory effect”.

In the case of “vasoactive intestinal peptide [vasoactive intestinal peptide (VIP)]”, the “Inhibition” value in the assay on B5 and SH-SY5Y cells is “No significant inhibitory effect”.

In turn, “LIP2 (38aa synthetic peptide, sequence -40 to -3 of the rat NGF precursor), unlabelled” showed a dissociation constant (Kd) in assay [1] of 200 to 400 nM.

For pepstatin A, in the assay on B5 and SH-SY5Y cells, the “Inhibition” value was “No significant inhibitory effect”.

ubiquitin: in the assay with B5 and SH-SY5Y cells, the “Inhibition” value is on record as “No significant inhibitory effect”.

As to bombesin, the “Inhibition” value in the assay on B5 and SH-SY5Y cells is recorded as “No significant inhibitory effect”.

In the case of somatostatin, the “Inhibition” value with B5 and SH-SY5Y cells was “No significant inhibitory effect”.

With substance P, in the assay with B5 and SH-SY5Y cells, the “Inhibition” value is “No significant inhibitory effect”.

In [1], “125I-LIP2 (iodinated 38aa synthetic peptide, sequence -40 to -3 of the rat NGF precursor)” registered a Kd, high affinity binding site of 2.8 nM and a Kd, low affinity binding site of 48 nM.

On to “[Tyr^8] bradykinin (RPPGFSPYR; Bradykinin; UniProt P01042 381-389, looked up, variant F8Y)”, for which the “F-actin redistribution, control peptide” value with PC12 cells [2] (10^−6 and 10^−7 M) is listed as “had no effect”.

As for epidermal growth factor, the “Inhibition” value in the assay on B5 and SH-SY5Y cells is reported as “No significant inhibitory effect”.

Turning to methionine enkephalin, the “Inhibition” value with B5 and SH-SY5Y cells is on record as “No significant inhibitory effect”.

B1: NGF: mature 118aa NGF peptide (protein)
chain: SSTHPVFHMGEFSVCDSVSVWVGDKTTATDIKGKEVTVLAEVNINNSVFRQYFFETKCRASNPVESGCRGIDSKHWNSYCTTTHTFVKALTTDEKQAAWRFIRIDTACVCVLSRKATRRG
Regarding B1, the “Inhibition” value in the assay on B5 and SH-SY5Y cells is on record as “did not show any significant inhibition”. Moreover, in the assay with PC12 cells [2] (2 min at 37°C, 100 ng/ml NGF), the “F-actin redistribution, NGF” value is “more abundant ruffling”. The F-actin redistribution entry in the assay with B5 cells was “neither NGF nor the peptides induced F-actin rearrangement in B5 cells; also recorded: had no effect on B5 cells”. In addition, the “Neurite outgrowth, NGF” value in the assay with PC12 cells [3] and in the assay on chick embryo DRG ganglia was “dense neurite outgrowth” in each case. The “Trk tyrosine phosphorylation, NGF” value in the assay with Trk protein [4] and with Trk protein [5] was “phosphorylation of Trk” in each case. Also, the “Time to trk tyrosine phosphorylation by NGF” value with Trk protein [6] is at most 1 min.

By Kd is commonly meant a measure of binding affinity in units of concentration. Low values mean higher affinity, high ones lower affinity.
